Screening results: PubChem, Johns Hopkins Ion Channel Center
KCNQ1 inh: human KCNQ1 channel inhibition; 310,000 tested, 1.3% active; P51787; B-score at 10 µM; CHO-K1 KCNQ1, FluxOR thallium flux fluorescence; stronger effect = higher value;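 active means compounds whose thallium flux B-score, printed positive for inhibition, exceeds three library SD while starting fluorescence stays within three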;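 further: channel opened by potassium depolarization with thallium stimulus after 20 min compound exposure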
KCNQ1 act: potentiators or activators of human KCNQ1 potassium channel. CHO-K1 KCNQ1, thallium flux FluxOR fluorescence; stronger effect = higher value. B-score at 10 µM. 310,000 tested, 0.35% active. AID 2648;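 active means fluorescence ratio B-score, a plate-corrected score, at least three library SD, with initial intensity B-score within 5 SD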
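assay system = KCNQ1-transfected CHO-K1 cells | medium = assay buffer with matched DMSO | probe or stimulus = depolarizing K+/Tl+ stimulus, K2SO4 and Tl2SO4 each 12.5 mM in 5x stock | dosing = single dose | incubation = dye 90 min, compound 20 min, room temperature | detection = kinetic FluxOR fluorescence, 10 s baseline plus 110 s post-stimulus | evaluation = ratio B score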
hERG protect: shields human hERG channel from block by proarrhythmic agents; CHO-hERG, FluxOR thallium flux, dofetilide IC70 present; Q12809; activation (rescue from dofetilide block), less the hit threshold, % at 10 µM; 310,000 tested, 0.51% active;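 active means activation above the mean of controls blocked by dofetilide plus 5 SD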;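 further: thallium influx through hERG after potassium depolarization seen as dye fluorescence rise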
KCNK3 inh: human KCNK3 channel inhibition, primary screen. O14649. CHO-KCNK3 thallium flux, FluxOR fluorescence; stronger effect = lower value. B-score at 10 µM. 340,000 tested, 0.84% active. AID 602410;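 active means B-score under library mean minus 4 SD, starting fluorescence ratio at most library mean plus 5 SD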;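 further: more negative B-score means stronger inhibition of thallium flux through KCNK3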
KCNK9 block: human KCNK9 channel inhibition; HEK293 KCNK9, FluxOR thallium flux fluorescence; stronger effect = lower value; B-score at 10 µM; 310,000 tested, 1.2% active; AID 488922;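 active means ratio B-score over 3 SD below the library mean, with starting fluorescence within 5 SD of its mean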;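 further: negative B-score means less thallium flux so channel inhibition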
Target sequence (Q9NPC2 whole entry, looked up): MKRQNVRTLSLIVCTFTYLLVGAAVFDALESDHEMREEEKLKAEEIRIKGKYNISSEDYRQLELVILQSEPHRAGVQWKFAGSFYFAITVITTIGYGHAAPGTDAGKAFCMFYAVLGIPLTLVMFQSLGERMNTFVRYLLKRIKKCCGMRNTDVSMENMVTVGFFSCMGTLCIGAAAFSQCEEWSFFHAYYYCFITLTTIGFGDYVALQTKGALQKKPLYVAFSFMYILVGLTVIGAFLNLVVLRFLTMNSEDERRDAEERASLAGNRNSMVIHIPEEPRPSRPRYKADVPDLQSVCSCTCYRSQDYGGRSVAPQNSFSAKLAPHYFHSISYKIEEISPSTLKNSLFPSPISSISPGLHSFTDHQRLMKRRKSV
Numbers without * were called inactive; i = inactive; · = no result given. An excerpt weighted towards active compounds, which were near 3.1% of everything screened.

SMILES	KCNQ1 inh	KCNQ1 act	hERG protect	KCNK3 inh	KCNK9 block
O=C(c1cc(-c2ccc(Cl)cc2)n(-c2ccc(Cl)c(Cl)c2)n1)N1CCOCC1	i	i	-6	i	i
COc1ccc(NC(=O)CCNC(=O)Cn2ccc3ccccc3c2=O)cc1OC	i	i	-4	i	i
O=C1c2ccccc2C(=O)N1Cc1nc2ccccc2c(=O)n1CCCn1ccnc1	i	i	9.8*	i	i
CC(C)c1nc2c(s1)CCc1onc(-c3cccc([N+](=O)[O-])c3)c1-2	i	i	-7	i	-6.7*
Cc1cccc(NC(=S)NC(=O)c2cc(-c3ccccc3)nc3ccccc23)c1	i	18*	6.1*	i	i
CCCOc1ccc(C(=O)NNC(=S)NC(=O)c2cc(-c3ccccc3)nc3ccccc23)cc1	i	19*	-2	i	i
CCOC(=O)CSC1=NC(=O)/C(=C\c2ccc(Cl)cc2)S1	6*	i	-12	i	i
CCCCn1c(N)c(N(CC(C)C)C(=O)c2ccc(F)c(S(=O)(=O)N3CCOCC3)c2)c(=O)[nH]c1=O	i	i	-13	i	i
COc1cc(/C=C(\C#N)c2ccccn2)ccc1OCc1ccc(Cl)cc1	i	i	-2	i	i
CCCCN(CCCC)C(=S)NC(=O)c1ccccc1Cl	i	57*	65*	i	i
Cc1ccc(S(=O)(=O)N2CCN(C(=O)COC(=O)c3ccccc3OC(F)F)CC2)c(C)c1	·	·	·	i	·
COc1ccccc1C(CNC(=O)c1cccc(S(=O)(=O)Nc2ccc(C)cc2)c1)N1CCCC1 (configuration not stated)	i	i	-21	i	i
O=[N+]([O-])c1cccc(-c2ccc(/C=N/Nc3nc(N4CCCCC4)nc(N4CCCCC4)n3)o2)c1	7*	i	-16	i	i
O=C(NC(=S)Nc1ccccc1N1CCCCC1)c1cccs1	i	12*	7.5*	i	i
CCOC(=O)/C(=C/c1ccc(OC(=O)c2ccncc2)cc1)C(C)=O	i	i	-14	i	i
COc1cc(OC)cc(-c2c(-c3cccs3)c3cc(-c4ccc(C(N)=O)cc4)ccc3n2C)c1	·	·	·	i	·
CCOC(=O)c1sc2ncnc(NCC(c3cccs3)N(C)C)c2c1C (configuration not stated)	i	55*	20*	i	i
COc1cc(OC)cc(C(=O)NCC(=O)OCC(=O)C(C)(C)C)c1	i	i	-3	i	i
CSCCC(NC(=O)/C(=C/c1ccco1)NC(=O)c1ccco1)C(=O)O (configuration not stated)	i	i	-10	i	i
Cn1c(=O)[nH]c(=O)c2c1nc(NCCN)n2CCOc1ccccc1	i	i	-6	i	i
C/C(=N\Nc1nc2c(s1)CCCC2)c1ccc(Cl)cc1	6*	i	-6	i	i
Cn1c(=O)nc2n(Cc3ccccc3)c3ccccc3cc-2c1=O	i	8*	-5	i	i
Cc1ccc2c(c1)N(C(=O)CCC(=O)NCc1ccccc1)CC(C)O2 (configuration not stated)	i	i	-4	i	i
CCN1C(=O)[C@H]2[C@@H](c3ccc(C)cc3)N3C(=O)N(c4ccc(C(F)(F)F)cc4)C(=O)[C@@]3(CC(C)C)[C@H]2C1=O	i	i	-7	i	-7.6*
CN(N=Nc1ccc([N+](=O)[O-])cc1)c1ccccc1	i	i	-11	i	i
SMILES	KCNQ1 inh	KCNQ1 act	hERG protect	KCNK3 inh	KCNK9 block
O=C(NC(=S)N(CCO)Cc1ccccc1)c1cc(Br)ccc1Cl	i	i	19*	i	i
CCOc1ccc(N(CC(=O)NCCc2ccc(Cl)cc2)S(=O)(=O)c2c(C)[nH]c(=O)[nH]c2=O)cc1	i	i	-3	i	i
CCCc1nc2oc3c(NCCN(C)C)ncnc3c2c2c1CCCC2	i	8*	-7	i	i
Cc1ccc(-c2cc(C(=O)Nc3ccncc3)c3ccccc3n2)cc1	i	i	-7	i	i
CC(=O)Nc1ccc(S(=O)(=O)NNc2cccc(C)c2)cc1	i	i	-7	i	i
Cc1cc(OCc2cc(C(=O)N3CCN(CC4CC4)CC3)no2)cc(C)c1Cl	i	i	-23	i	i
Cc1cc(C)n(-c2nc(NCCN(C)C)c3c4c(sc3n2)COC(C)(C)C4)n1	i	i	-12	i	i
CCN(c1cccc(C)c1)S(=O)(=O)c1cnc[nH]1	i	i	5.3*	i	i
O=C(NC(=S)Nc1ccc(Cc2ccncc2)cc1)c1ccccc1	i	i	-4	i	i
CC(C)Cn1c(N)c(C(=O)COC(=O)c2cnc(Cl)c(Cl)c2)c(=O)n(C)c1=O	6*	i	-7	i	i
CN(C)CCCNC(=O)c1ccc(-c2nc(-c3ccc(Cl)cc3)cs2)cc1	i	i	-39	i	-7.2*
CN(CC(O)COc1ccc(OCC(O)CN(C)C2CCCCC2)cc1)C1CCCCC1 (configuration not stated)	i	i	-1	i	i
COc1ccc(-n2cc(-c3ccccc3)c3c(NN4CCOCC4)ncnc32)cc1	9*	i	-25	i	i
O=C(Nc1ccc(Nc2ccncc2)cc1)c1ccc(Nc2ccnc3ccc([N+](=O)[O-])cc23)cc1[N+](=O)[O-]	i	i	13*	i	i
CCn1c(=S)[nH]c2sc3c(c2c1=O)CCCC3	i	35*	16*	i	i
Cc1ccc(C)c(NC(=O)CN2C(=O)CC(C)S(=O)(=O)c3ccccc32)c1 (configuration not stated)	i	i	-7	i	i
c1ccc(Cn2c(NCc3ccncc3)nc3ccccc32)cc1	i	i	-13	i	i
CC(Oc1ccc(Br)cc1)C(=O)Nn1c(=S)[nH]c2ncccc2c1=O (configuration not stated)	i	i	-6	·	i
C=CCSC1=C(C#N)C(c2ccccc2Cl)C(C(=O)c2cccs2)C(O)(C(F)(F)F)N1 (configuration not stated)	10*	i	-12	i	i
O=C(Nc1ccc(NC(=O)c2cccs2)cc1)c1ccc(Br)o1	i	i	-6	i	i
CC(C)CSC1=NSC2=NC(=O)/C(=C\c3cccs3)C(=N)N12	i	8*	-1	i	i
CS(=O)(=O)c1nsc2nc(=O)c(/C=C3\C=Nc4ccccc43)c(N)n12	i	i	32*	i	i
O=C(Nc1ccc([N+](=O)[O-])cc1)Nc1ccc(Cl)cc1F	14*	i	-16	i	i
CCN(Cc1ccccc1)C(=O)c1oc2ccc(C)cc2c1C	i	i	5.0*	i	i
CCOc1cc(CNCc2ccccc2)ccc1OCc1ccc(Cl)cc1	7*	i	-21	i	i
Fc1cccc(C2NN=C(c3ccccc3)S2)c1 (configuration not stated)	i	i	11*	i	i
